Screens (PubChem)
Hits are enriched below; roughly 2.2% of the tested compounds scored in any of these assays.
HCV core dimer = HCV core protein dimerization inhibition; TR-FRET GST/Flag-core106 dimerization, 1536-well; inhibition, % at 5 µM; 300,000 tested, 0.33% active; AID 1899;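 active = inhibition above the mean of all tested compounds plus 3 SD, set per screening campaign, cut at about 45% in these data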
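Test system: GST/Flag-tagged HCV core106 proteins; Medium: KF-containing HEPES buffer, pH 7.45, DTT, CHAPS, BSA; Times: compound-protein-antibody incubation 4 h at 22.5 °C; Detection: TR-FRET 671 and 617 nm emission; Benchmarks: wells lacking GST-core106 and wells with excess unlabelled core106.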
DAGLB inhibitor = diacylglycerol lipase beta (human) inhibition. Q8NCG7. inhibition, % at 5.17 µM. 340,000 tested, 0.059% active. HEK293T DAGLB membrane lysate, EnzChek fluorogenic substrate; in the data active = inhibition above about 34%;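 note: 0% = enzyme with vehicle and 100% = wells lacking enzyme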
NS3 helicase inh = HCV NS3 helicase inhibition; NS3 helicase DNA unwinding, Cy5 molecular beacon fluorescence; inhibition, % at 10.9 µM; 290,000 tested, 0.56% active; AID 1800;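 active = inhibition above the mean of all tested compounds plus 3 SD, set per campaign, cut at about 35% in these data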;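 note: 0% = DMSO wells and 100% = thioflavine S control wells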
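assay system = NS3 helicase fragment of HCV | buffer or medium = MOPS pH 6.5, MgCl2, DTT, Tween20, BSA | timing = 60 min unwinding reaction at 25 °C after ATP addition | signal = Cy5 beacon fluorescence read at start and 1 h | read-out basis = % inhibition of unwinding | control set = low DMSO, high thioflavine S at 110 µM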
FID counter = fluorescent intercalator displacement, NS3 helicase counter-screen; 290,000 tested, 0.17% active; inhibition, % at 7.9 µM; DNA fluorescent intercalator displacement, fluorescence; in the data active = inhibition above about 37%;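 note: 0% = vehicle and 100% = reference compound; higher means more ethidium bromide displaced from hairpin DNA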
GPR7 antagonist = human neuropeptides B/W receptor 1 antagonism; P48145; GPR7-expressing cells, fluorescence antagonist assay; inhibition, % at 4.4 µM; 290,000 tested, 1.1% active; in the data active = inhibition above about 16%, passing the limit was not always enough;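 note: cells stimulated with the agonist NPW; 0% = agonist with vehicle and 100% = vehicle without agonist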
GRK2 aptamer HTS = blocks RNA aptamer binding to human GRK2; P25098; bead flow cytometry, FAM-aptamer displacement from GRK2; inhibition of aptamer binding, % at 10 µM; 330,000 tested, 0.59% active; AID 488847;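 active = inhibition of aptamer binding above 40%, roughly 3 SD of noise, on plates passing a quality check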;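 note: median bead fluorescence of bound FAM aptamer so fluorescent compounds give negative values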
Target sequence (P25098 whole entry, looked up): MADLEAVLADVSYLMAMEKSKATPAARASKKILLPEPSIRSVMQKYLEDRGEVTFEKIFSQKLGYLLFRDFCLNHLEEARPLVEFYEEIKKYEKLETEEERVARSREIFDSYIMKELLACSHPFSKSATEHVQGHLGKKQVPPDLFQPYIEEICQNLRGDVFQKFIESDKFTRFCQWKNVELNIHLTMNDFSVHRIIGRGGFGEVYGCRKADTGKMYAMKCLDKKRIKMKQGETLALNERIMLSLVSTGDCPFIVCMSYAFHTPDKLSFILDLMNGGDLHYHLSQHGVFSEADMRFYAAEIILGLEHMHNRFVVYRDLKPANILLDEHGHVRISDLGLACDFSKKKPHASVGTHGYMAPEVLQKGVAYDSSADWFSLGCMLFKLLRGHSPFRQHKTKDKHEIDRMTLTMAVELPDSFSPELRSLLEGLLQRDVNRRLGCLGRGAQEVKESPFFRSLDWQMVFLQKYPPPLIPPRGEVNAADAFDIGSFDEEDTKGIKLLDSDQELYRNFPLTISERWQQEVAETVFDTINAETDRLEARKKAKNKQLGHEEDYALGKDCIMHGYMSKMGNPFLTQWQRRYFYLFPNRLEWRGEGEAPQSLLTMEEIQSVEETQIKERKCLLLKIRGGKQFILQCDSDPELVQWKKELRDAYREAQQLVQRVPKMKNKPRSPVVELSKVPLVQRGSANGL
The depositor's hits bear a star; i = inactive; . = not tested or not shown.

SMILES	HCV core dimer	DAGLB inhibitor	NS3 helicase inh	FID counter	GPR7 antagonist	GRK2 aptamer HTS
CC1CCCCC12NC(=O)N(CC(=O)Nc1sc3c(c1C(N)=O)CCC3)C2=O (stereo unspecified)	69.3*	1.8	6.9	-13.4	-7.0	5.0
N#Cc1cccc(C(=O)Nc2cc(S(=O)(=O)N3CCOCC3)ccc2N2CCCC2)c1	.	0.1	.	.	.	1.0
CCOc1ccc(S(=O)(=O)N2CCN=C2c2ccccc2)c(C)c1C	-8.0	-0.1	0.3	-40.2	-8.1	9.0
C=CCN1C(=O)C2C(C(=O)NC)C3C=CC2(O3)C1C(=O)NCc1ccc(OC)cc1 (stereo unspecified)	0.7	2.9	-7.0	-0.7	-3.5	1.0
Cc1ccc(C(=O)N[C@H](C(=O)OCc2cc(=O)n3c(n2)sc2ccccc23)C(C)C)cc1	38.8	-2.1	5.2	-11.9	-12.8	0.0
O=C(Cc1cccs1)Nc1nnc(-c2ccncc2)s1	10.9	-4.9	-6.6	-8.5	9.1	0.0
O=C(Nc1cccc2cccc(NC(=O)c3ccco3)c12)c1ccco1	48.1*	4.8	0.1	0.7	-6.5	0.0
O=S(=O)(NCCc1c[nH]c2ccccc12)c1ccc(F)cc1	.	1.7	.	.	.	.
Cc1ccsc1C(=O)C1CCCN(Cc2cc(F)ccc2-n2cccn2)C1 (stereo unspecified)	1.9	-3.2	5.6	-1.7	-4.2	1.0
CSc1ncccc1C(=O)Nc1ccc(OC(F)(F)F)cc1	-1.5	-1.3	-11.5	-0.5	8.5	1.0
CCN(CC)CCNc1nc(SC)nc2sc3c(c12)CCN(C)C3	-5.2	-6.6	4.1	26.6	-4.0	0.0
CN1CCN(c2ccc(NC(=O)CSc3nnnn3-c3ccccc3Cl)cc2)CC1	-6.5	-2.2	-67.3	37.5*	7.6	0.0
S=c1nc[nH]c2c1sc1nc(N3CCOCC3)c3c(c12)CCCC3	61.1*	-0.1	15.1	-8.9	1.7	4.0
CCC12CCC3c4ccc(O)cc4CCC3C1CC(O)C2O (stereo unspecified)	.	2.8	.	.	.	.
O=C(/C=C/c1ccc(Br)cc1)c1ccc(NC2=NCCCS2)cc1	0.3	6.8	-94.2	36.9*	51.6*	0.0
O=C(OCc1cn([C@H]2CN(C(=O)c3cccs3)[C@@H](c3ccc(Cl)cc3)C[C@@H]2O)nn1)c1ccccc1	.	-1.2	.	.	.	.
Cc1oc(-c2cccs2)nc1CNC[C@H]1O[C@@H](n2cnc(C(N)=O)n2)[C@H](O)[C@@H]1O	.	-0.6	.	.	.	.
CCOc1cc(/C=C2/NC(=O)NC2=O)cc(Br)c1OCc1ccc(C(=O)O)cc1	-1.8	3.9	-0.2	-25.2	-2.0	0.0
CN1CCN(C(=O)CSc2nc(-c3cccs3)ccc2C#N)CC1	53.0*	-3.8	3.0	2.6	1.8	4.0
O=C(Cc1cccs1)Nc1nnc(CCc2ccccc2)s1	11.8	2.4	18.1	-15.3	14.4*	3.0
CCN(CC)CCCNC(=O)c1ccc(N2CCCCC2)c(NS(=O)(=O)c2ccc(C)cc2)c1	-7.5	0.5	-27.6	50.5*	12.2	0.0
CCn1c(SCC(=O)Nc2ccc3c(c2)c2ccccc2n3CC)nnc1-c1ccco1	65.3*	5.0	24.4	-29.1	11.6	0.0
CCOC(=O)C1CCCN(C(=O)c2cc(-c3ccc(F)cc3)nc3ccccc23)C1 (stereo unspecified)	5.2	-7.6	0.8	-33.6	-5.0	1.0
O=C(c1ccccc1)c1ccc2nc(-c3ccco3)c(-c3ccco3)nc2c1	46.8*	4.3	34.2	-18.5	-4.4	17.0
Cc1cc(C)c2nc(-c3ccccn3)cc(C(=O)N3CCCC3)c2c1	47.9*	0.8	22.5	-47.4	-2.0	5.0
SMILES	HCV core dimer	DAGLB inhibitor	NS3 helicase inh	FID counter	GPR7 antagonist	GRK2 aptamer HTS
CCCCNc1ccc2c3c(cccc13)C(=O)N(CCCC)C2=O	.	i	-14.9	-12.8	37.0*	.
CCOc1ccc(NCc2cccn2-c2nnc(N3CCC(C(=O)NCCCN4C(C)CCCC4C)CC3)s2)cc1 (stereo unspecified)	-9.2	3.0	-81.4	41.3*	0.5	0.0
C[C@@H]1CN([C@@H](C)CO)C(=O)c2cc(Br)cnc2O[C@@H]1CN(C)Cc1ccc(Oc2ccccc2)cc1	.	-4.2	.	.	.	.
O=C(NCc1cccc(CNC(=O)C(=O)NCc2ccco2)c1)C(=O)NCc1ccco1	47.0*	1.5	-7.8	-8.6	-0.9	33.0
Cc1csc(NC(=O)C2CCCO2)n1 (stereo unspecified)	-3.8	0.8	-1.7	3.7	14.3*	0.0
Cc1cc(C)c2nc(-c3ccccn3)cc(C(=O)Nc3ccc(S(=O)(=O)Nc4onc(C)c4C)cc3)c2c1	59.7*	.	-15.1	-16.5	-1.4	6.0
CC(C)(C)[C@H]1COC(=O)[C@H](NC(=O)OCC2c3ccccc3-c3ccccc32)C/C=C\C[C@@H](CC(=O)N[C@H](CO)Cc2ccccc2)C(=O)N1	.	-3.3	.	.	.	97.0*
Cc1cc(=S)[nH]c(=S)[nH]1	-5.2	0.6	16.9	-5.7	5.1	1.0
COc1cccc(/C=C2\SC(=S)N(CCCC(=O)N3CCCC3)C2=O)c1	8.4	-1.4	-6.0	-49.2	-11.0	55.0*
Cc1onc(-c2ccccc2)c1C(=O)Nc1sc2c(c1C(N)=O)CCC2	61.5*	3.0	9.6	-8.1	-15.6	2.0
COc1ccc(CCC(=O)Nc2ccc(Cl)c(S(=O)(=O)N3CCCC3)c2)cc1	1.6	-3.7	11.4	-21.8	20.6*	0.0
CCCC1NC(=O)c2cc3ccccc3cc2-n2c1nc1cc(Cl)ccc1c2=O (stereo unspecified)	.	2.7	.	.	.	.
Cc1ccc(C)c(N2CCN(C(=O)C3CCCN(S(=O)(=O)c4c(C)noc4C)C3)CC2)c1 (stereo unspecified)	5.7	-2.3	-6.4	-1.7	2.8	0.0
COC/C=C/C1=CC2=CC(=O)C(C)(OC(=O)c3ccco3)C(=O)C2=CO1 (stereo unspecified)	50.8*	.	.	.	.	.
CN(C)CC(CCC(CN(C)C)C(=O)c1ccccc1)C(=O)c1ccccc1 (stereo unspecified)	.	0.8	-37.4	9.7	37.9*	.
CC(=O)c1c(C)[nH]c(C(=O)OCC(=O)N2CCc3ccccc3C2)c1C	.	0.8	.	.	.	2.0
CC1(C)CC(=O)C2=C(C1)N(c1ccccc1)C(N)=C(C#N)C2c1cccnc1 (stereo unspecified)	2.5	1.5	-4.7	-1.0	-1.1	0.0
O=C1N=C(N2CCN(c3cccc4ccccc34)CC2)S/C1=C/c1cccs1	67.2*	4.5	-5.5	-0.8	-9.2	0.0
CCOC(=O)CNC(=S)n1ncnc1N	-13.3	-3.0	11.3	1.2	16.5*	0.0
CCOC(=O)c1c(-c2ccco2)csc1NC(=O)COC(=O)c1cnc(C)cn1	52.1*	0.6	.	.	.	3.0
O=C(NCCCn1ccnc1)/C(=C\c1cccs1)NC(=O)c1ccco1	-1.1	1.1	4.2	-0.5	3.1	41.0*
